{"source": "paper PMC5788008", "about": "(Current drug discovery technologies, 2017)", "molecules": {"B1": {"name": "P. aeruginosa MetRS (Pseudomonas aeruginosa PAO1) (protein)", "chain": "MSEPRKILVTSALPYANGSIHLGHMLEYIQTDMWVRFQKMRGNQAVYVCADDAHGSAIMLRAEREGITSEQLIDAVRAEHMGDFADFLVDFDNYHSTHSEENRELSSAIYLKLRDAGHIDTRPVTQYFDPEKQMFLADRFIKGTCPKCGTADQYGDNCEACGATYAPTELKDPKSAISGATPVLKESLHYFFKLPDFEAMLKQWTRSGALQESVANKLAEWLDSGLQQWDISRDAPYFGFEIPDAPGKYFYVWLDAPIGYMASFKNLCARRPELDFDAFWGKDSGAELYHFIGKDIVNFHALFWPAMLEGAGYRKPTALNVHGYLTVNGQKMSKSRGTFVKARTYLDHLDPEYLRYYYASKLGRGVEDLDLNLEDFVQKVNSDLVGKVVNIASRCAGFIHKGNAGVLVGADPAPELLAAFREAAPGIAEAYEARDFNRAMREIMALADRANAWIAEQAPWALAKQEGQQDKVQAVCGLGINLFRQLVIFLKPVLPKLAAAAEAFLNVAPLTWADHQTLLANHQLNPFQPLMTRIEPAKVEAMIEASKEDLAAASQPAGNGELVKEPIAAEIDFDAFAAVDLRIALIEKCEFVEGADKLLRLSLDIGDAKRNVFSGIKSAYPDPSALEGRLTLYVANLAPRKMKFGVSEGMVLAAGPGGEEIYLLSPDSGAKPGQRVK"}}, "key": {"P. aeruginosa MetRS [1]": {"target": "T1, P. aeruginosa MetRS (Pseudomonas aeruginosa, UniProt Q9HYC7)", "T1 sequence (Q9HYC7 1-677)": "B1 chain"}, "E. coli MetRS": {"tested_on": "E. coli MetRS", "settings": "cited from earlier work"}, "[2]": {"tested_on": "H. influenzae (ATCC 49766)", "test": "MIC, broth microdilution", "type": "cell-based, Haemophilus influenzae"}, "E. faecalis (ATCC 29212)": {"tested_on": "E. faecalis (ATCC 29212)", "test": "MIC, broth microdilution", "type": "cell-based, Enterococcus faecalis"}, "S. aureus (ATCC 29213)": {"tested_on": "S. aureus (ATCC 29213)", "test": "MIC, broth microdilution", "type": "cell-based, Staphylococcus aureus"}, "[3]": {"tested_on": "human embryonic kidney 293 cells (HEK-293)", "test": "MTT cytotoxicity assay", "type": "cell-based"}, "P. aeruginosa MetRS [4]": {"target": "T1, P. aeruginosa MetRS", "test": "Binding mode", "type": "biochemical", "settings": "for competition with methionine for binding MetRS: 25-300 μM methionine, 2.5 mM ATP; for competition with ATP for binding MetRS: 25-1000 μM ATP, 75 μM methionine"}, "P. aeruginosa MetRS [5]": {"target": "T1, P. aeruginosa MetRS", "test": "tRNA aminoacylation assay in SPA format", "type": "biochemical"}, "[6]": {"tested_on": "P. aeruginosa (hypersensitive)", "test": "MIC, broth microdilution", "type": "cell-based, Pseudomonas aeruginosa", "settings": "P. aeruginosa hypersensitive strain (ATCC 35151)", "how_it_was_run": "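Broth microdilution per CLSI guideline M7-A7, read as MIC in μg/ml. Hypersensitive strain ATCC 35151 was a gift. Compound stocks were 10 mM in DMSO. Three separate sets of assays were run. MIC QC and culture purity were checked with antibiotics specific to each strain, using Etest QC ranges.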"}, "H. influenzae": {"tested_on": "H. influenzae", "test": "Time-kill study", "type": "cell-based, Haemophilus influenzae", "settings": "4×MIC", "how_it_was_run": "(§1)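 Time-kill following CLSI document M26-A. Growth media were Haemophilus Test Broth and Trypticase Soy Broth. Cultures with compound were sampled at 0, 2, 4, 6 and 24 h and plated for CFU counts. Controls had no compound but an equal amount of DMSO.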"}, "S. aureus": {"tested_on": "S. aureus", "test": "Time-kill study", "type": "cell-based, Staphylococcus aureus", "settings": "4×MIC", "how_it_was_run": "as §1"}, "[7]": {"substrate": "CSCC[C@H](N)C(=O)O", "test": "purified protein, by the assay type", "settings": "other: substrate methionine, ATP 2 mM; pH 7.5; 37.0 °C"}, "[8]": {"substrate": "Nc1ncnc2c1ncn2[C@@H]1O[C@H](COP(=O)(O)OP(=O)(O)OP(=O)(O)O)[C@@H](O)[C@H]1O", "test": "purified protein, by the assay type", "settings": "other: substrate ATP, methionine 2 mM; pH 7.5; 37.0 °C"}}, "note": "Like-named read-outs stand apart in the source and are kept apart here."}
{"molecule": "Nc1ncnc2c1ncn2[C@@H]1O[C@H](COP(=O)(O)OP(=O)(O)OP(=O)(O)O)[C@@H](O)[C@H]1O", "note": "[ATP, Adenosine triphosphate]", "values": [{"measurement": "kcat", "setting": "P. aeruginosa MetRS [1]; substrate ATP", "result": 24.2, "unit": "s⁻¹"}, {"measurement": "Km", "setting": "E. coli MetRS; E. coli MetRS with ATP", "result": 528, "unit": "µM"}, {"measurement": "kcat", "setting": "E. coli MetRS; E. coli MetRS with ATP", "result": 74, "unit": "µM"}]}
{"molecule": "CC1(C)C=Cc2c(c3c(c4c(=O)c(-c5ccc(O)c(O)c5)coc24)OC(C)(C)CC3)O1", "note": "[Isopomiferin, isopomiferin]", "values": [{"measurement": "MIC", "setting": "[2]", "result": "Moderate activity"}, {"measurement": "MIC", "setting": "E. faecalis (ATCC 29212)", "result": 32, "unit": "µg/mL"}, {"measurement": "MIC", "setting": "S. aureus (ATCC 29213)", "result": 32, "unit": "µg/mL"}, {"measurement": "CC50 relative to that of staurosporine", "setting": "[3]", "result": "10,000 fold"}, {"measurement": "competition with methionine for binding MetRS", "setting": "P. aeruginosa MetRS [4]", "result": "not observed to compete"}, {"measurement": "competition with methionine for binding MetRS", "setting": "P. aeruginosa MetRS [4]; listed as BM01C11", "result": "did not compete"}, {"measurement": "competition with ATP for binding MetRS", "setting": "P. aeruginosa MetRS [4]", "result": "not observed to compete"}, {"measurement": "competition with ATP for binding MetRS", "setting": "P. aeruginosa MetRS [4]; listed as BM01C11", "result": "did not compete"}, {"measurement": "form of inhibition", "setting": "P. aeruginosa MetRS [4]; IC50 constant as ATP or methionine increased", "result": "non-competitive"}, {"measurement": "IC50", "setting": "P. aeruginosa MetRS [5]; aminoacylation, 0.1 μM MetRS, compound 200 to 0.4 μM", "result": 70, "unit": "µM"}, {"measurement": "MIC", "setting": "[6]", "result": 16, "unit": "µg/mL"}, {"measurement": "mode of inhibition (time-kill)", "setting": "H. influenzae; 0-24 h", "result": "bacteriostatic"}, {"measurement": "decrease of colony forming units compared to the control", "setting": "H. influenzae; during 24 h", "result": "2 to 5", "unit": "log10 CFU"}, {"measurement": "mode of inhibition (time-kill)", "setting": "S. aureus; 0-24 h", "result": "bactericidal"}, {"measurement": "CFUs in time-kill", "setting": "S. aureus; first six hours of growth", "result": "no CFUs were observed"}]}
{"molecule": "CSCC[C@H](N)C(=O)O", "note": "[Methionine]", "values": [{"measurement": "kcat", "setting": "P. aeruginosa MetRS [1]; substrate methionine", "result": 37.2, "unit": "s⁻¹"}, {"measurement": "Km", "setting": "E. coli MetRS; E. coli MetRS with methionine", "result": 21, "unit": "µM"}, {"measurement": "kcat", "setting": "E. coli MetRS; E. coli MetRS with methionine", "result": 74, "unit": "µM"}]}
{"molecule": "O=c1cc(-c2cc(O)c(O)c(O)c2)oc2cc(O)cc(O)c12", "note": "[hieracin]", "values": [{"measurement": "IC50", "setting": "P. aeruginosa MetRS [5]", "result": 8.3, "unit": "µM"}]}
{"molecule": "B1", "values": [{"measurement": "Km", "setting": "[7]", "result": 35, "unit": "µM"}, {"measurement": "kcat", "setting": "[7]", "result": 37.2, "unit": "s⁻¹"}, {"measurement": "kcat/Km", "setting": "[7]", "result": 1.1, "unit": "µM/s"}, {"measurement": "Km", "setting": "[8]", "result": 515, "unit": "µM"}, {"measurement": "kcat", "setting": "[8]", "result": 24.2, "unit": "s⁻¹"}, {"measurement": "kcat/Km", "setting": "[8]", "result": 0.05, "unit": "µM/s"}]}
